{"source": "ChEMBL document CHEMBL4308843", "about": "“Identification of ABX-1431, a Selective Inhibitor of Monoacylglycerol Lipase and Clinical Candidate for Treatment of Neurological Disorders” (J Med Chem, 2018)", "key": {"[1]": {"molecular_target": "T1, Platelet-activating factor acetylhydrolase (Homo sapiens, UniProt Q13093)", "T1 sequence (Q13093 whole entry)": "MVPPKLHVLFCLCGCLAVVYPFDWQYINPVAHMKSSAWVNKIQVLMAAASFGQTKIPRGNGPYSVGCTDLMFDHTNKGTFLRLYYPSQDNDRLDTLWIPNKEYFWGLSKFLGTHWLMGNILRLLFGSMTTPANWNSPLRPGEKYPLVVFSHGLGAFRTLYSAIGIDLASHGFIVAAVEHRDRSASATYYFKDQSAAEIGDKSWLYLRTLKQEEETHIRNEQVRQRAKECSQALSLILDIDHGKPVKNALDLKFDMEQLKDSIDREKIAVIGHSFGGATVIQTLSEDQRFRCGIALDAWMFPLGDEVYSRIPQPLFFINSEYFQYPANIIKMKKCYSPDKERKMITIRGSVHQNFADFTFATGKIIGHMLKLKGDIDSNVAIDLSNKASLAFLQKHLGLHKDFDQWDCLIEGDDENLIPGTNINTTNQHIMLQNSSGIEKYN", "assay": "Inhibition of PLA2G7 derived from human PC3 cell lysates preincubated for 30 mins followed by JW912 addition after 30 mins by gel-based ABPP assay", "type": "subcellular, Lysate"}, "[2]": {"assay": "Intrinsic clearance in human liver microsomes", "type": "ADME, Microsome", "settings": "read-out: CLH"}, "Mus musculus [3]": {"system": "Mus musculus", "assay": "In-vivo inhibition of MGLL in ICR mouse brain assessed as target engagement at 5 mg/kg, po measured 4 hrs post dose by gel-based ABPP assay relative to control", "type": "functional", "design": "scale not given: the % may be the effect or the level left", "procedure,_shortened": "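Mice received a single 5 mg/kg oral gavage dose. Whole brains were collected 4 h post-dose and target engagement was read by gel-based ABPP with FP-Rh probe.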"}, "[4]": {"molecular_target": "T2, Monoacylglycerol lipase ABHD6 (Mus musculus) (UniProt Q8R2Y0)", "T2 sequence (whole entry)": "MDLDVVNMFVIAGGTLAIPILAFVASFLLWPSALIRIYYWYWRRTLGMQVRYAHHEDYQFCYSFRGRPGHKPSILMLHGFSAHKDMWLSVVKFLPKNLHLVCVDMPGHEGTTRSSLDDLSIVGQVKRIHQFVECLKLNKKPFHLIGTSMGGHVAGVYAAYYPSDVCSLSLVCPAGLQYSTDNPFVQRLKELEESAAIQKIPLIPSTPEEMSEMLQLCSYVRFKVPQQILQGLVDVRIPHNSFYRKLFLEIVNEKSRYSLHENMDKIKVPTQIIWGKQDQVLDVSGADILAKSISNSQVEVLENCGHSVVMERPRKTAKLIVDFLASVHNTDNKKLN", "assay": "Inhibition of ABHD6 in mouse brain membrane homogenates at 0.001 to 10 uM preincubated for 30 mins followed by FP-Rh addition after 30 mins by gel-based ABPP assay", "type": "cell membranes"}, "Canis lupus familiaris": {"species": "Canis lupus familiaris", "assay": "Inhibition of ABHD6 in dog brain membrane homogenates at 0.001 to 10 uM preincubated for 30 mins followed by FP-Rh addition after 30 mins by gel-based ABPP assay", "type": "cell membranes", "procedure,_shortened": "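Dog brain membrane homogenates (1 mg/mL protein) were preincubated with 0.001-10 µM inhibitor or DMSO for 30 min at 37°C. They were then labelled with 1 µM probe (FP-Rh or HT-01) for 30 min at 25°C. Reactions were quenched in SDS-PAGE loading buffer and scanned in-gel. ABHD6 band intensities were normalised to DMSO.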"}, "[5]": {"assay": "Clearance in Sprague-Dawley rat at 1 mg/kg, iv or 5 mg/kg, po by LC-MS analysis", "type": "ADME, organism-based", "settings": "in vivo", "procedure,_shortened": "(§1)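 Rats (n = 3 per route) were dosed at 1 mg/kg iv (70% PEG400 in HPBCD/saline) or 5 mg/kg po (70% PEG400 in 0.5% CMC/saline), fasted overnight to 4 h post-dose. Jugular-catheter blood (~100 µL) was sampled to 24 h into 400 µL acetonitrile to stop esterases. Samples were quantified by HPLC-MS/MS, with noncompartmental analysis.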"}, "[6]": {"assay": "Half life in Sprague-Dawley rat at 1 mg/kg, iv by LC-MS analysis", "type": "ADME, organism-based", "settings": "in vivo", "procedure,_shortened": "as §1"}, "[7]": {"assay": "Volume of distribution at steady state in Beagle dog at 1 mg/kg, iv or 1 mg/kg, po by LC-MS analysis", "type": "ADME, organism-based, Canis lupus familiaris", "settings": "in vivo, read-out: Vdss", "procedure,_shortened": "(§2)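 Male beagle dogs (n = 3 per route), 10–12 months old, were dosed at 1 mg/kg iv or po in PEG400/ethanol/PBS (7/2/1), fasted overnight to 2 h post-dose. Peripheral venous blood was sampled to 24 h into K2EDTA and plasma frozen at −80 °C. Plasma was quantified by HPLC-MS/MS, with noncompartmental analysis.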"}, "[8]": {"assay": "Oral bioavailability in Beagle dog at 1 mg/kg by LC-MS analysis", "type": "ADME, organism-based, Canis lupus familiaris", "settings": "in vivo", "procedure,_shortened": "as §2"}, "[9]": {"assay": "Stability in Sprague-Dawley rat plasma", "type": "ADME, cell-free"}, "Cytochrome P450 3A4": {"molecular_target": "Cytochrome P450 3A4 (Homo sapiens, UniProt P08684)", "sequence (P08684 whole entry)": "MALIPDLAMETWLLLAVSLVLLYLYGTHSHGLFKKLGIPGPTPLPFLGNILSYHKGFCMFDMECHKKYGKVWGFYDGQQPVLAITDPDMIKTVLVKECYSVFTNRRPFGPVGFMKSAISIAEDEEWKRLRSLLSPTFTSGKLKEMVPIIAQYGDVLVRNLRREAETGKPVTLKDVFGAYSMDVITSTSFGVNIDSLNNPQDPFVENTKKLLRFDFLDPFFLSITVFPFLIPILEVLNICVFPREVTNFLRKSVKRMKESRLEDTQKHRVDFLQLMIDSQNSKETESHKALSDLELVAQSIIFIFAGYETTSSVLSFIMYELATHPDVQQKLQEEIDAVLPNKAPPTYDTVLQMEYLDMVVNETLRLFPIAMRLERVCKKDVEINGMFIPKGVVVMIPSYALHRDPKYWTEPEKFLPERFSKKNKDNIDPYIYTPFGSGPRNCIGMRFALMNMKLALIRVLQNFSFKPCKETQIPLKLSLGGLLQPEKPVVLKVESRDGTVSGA", "assay": "Inhibition of recombinant human CYP3A4", "type": "ADME"}, "Cytochrome P450 3A5": {"molecular_target": "Cytochrome P450 3A5 (Homo sapiens, UniProt P20815)", "sequence (P20815 whole entry)": "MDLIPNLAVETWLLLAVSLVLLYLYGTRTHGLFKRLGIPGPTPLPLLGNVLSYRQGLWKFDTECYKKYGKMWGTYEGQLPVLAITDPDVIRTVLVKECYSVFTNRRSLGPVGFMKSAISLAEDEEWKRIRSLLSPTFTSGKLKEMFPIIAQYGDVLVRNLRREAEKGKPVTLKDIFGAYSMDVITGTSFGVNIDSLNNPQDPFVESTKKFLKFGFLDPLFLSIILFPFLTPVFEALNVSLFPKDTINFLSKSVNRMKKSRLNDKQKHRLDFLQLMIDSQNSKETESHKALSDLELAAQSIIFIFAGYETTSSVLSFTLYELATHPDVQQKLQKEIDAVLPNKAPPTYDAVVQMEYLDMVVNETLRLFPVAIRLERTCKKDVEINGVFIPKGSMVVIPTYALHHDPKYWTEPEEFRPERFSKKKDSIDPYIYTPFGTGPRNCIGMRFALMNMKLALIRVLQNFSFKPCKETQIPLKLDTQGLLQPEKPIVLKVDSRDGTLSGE", "assay": "Inhibition of recombinant human CYP3A5", "type": "ADME"}, "[10]": {"assay": "Substrate activity at BCRP (unknown origin) at 10 uM", "type": "ADME", "settings": "human"}, "Mus musculus [11]": {"system": "Mus musculus", "assay": "In vivo inhibition of MGLL in po dosed ICR mouse brain measured 4 hrs post dose in presence of FP-Rh probe by gel-based ABPP assay", "type": "functional", "procedure,_shortened": "(§3)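 Male ICR mice, 6–12 weeks old, single oral gavage 0.5–32 mg/kg in PEG400:ethanol:PBS (7/2/1), 5 mL/kg, n = 3. Killed at 4 h; one brain hemisphere for gel-based ABPP with FP-Rh (MGLL band quantified), the other for 2-AG by LC-MS/MS.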"}, "Mus musculus [12]": {"system": "Mus musculus", "assay": "In vivo inhibition of MGLL in po dosed ICR mouse brain assessed as increase in 2-AG measured at 4 hrs post dose by LC-MS/MS analysis", "type": "functional, organism-based", "procedure,_shortened": "as §3"}, "Mus musculus [13]": {"system": "Mus musculus", "assay": "In vivo inhibition of MGLL in ICR mouse brain at 25 mg/kg, po measured at 4 hrs post dose in presence of FP-Rh probe by gel-based ABPP assay", "type": "functional, organism-based"}, "Rattus norvegicus [14]": {"system": "Rattus norvegicus", "assay": "Antinociceptive activity in po dosed Sprague-Dawley rat brain assessed as inhibition of MGLL activity measured after 4 hrs post dose in presence of FP-Rh probe by gel-based ABPP assay", "type": "functional", "procedure,_shortened": "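Male Sprague Dawley rats, 6–12 weeks old, given single oral doses (0.03–10 mg/kg) in 0.5% methylcellulose at 5 mL/kg. Brains were taken 4 h post-dose and forebrain sections excised from one hemisphere. Brain proteome was labeled with FP-Rh (1 µM, 30 min) and analyzed by SDS-PAGE with in-gel fluorescence. Band intensity was normalized to vehicle.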"}, "Rattus norvegicus [15]": {"system": "Rattus norvegicus", "assay": "Effect on spontaneous locomotor activity in Sprague-Dawley rat assessed as locomotor counts at 10 mg/kg, po monitored over 10 mins period", "type": "ADME, organism-based", "settings": "in vivo", "procedure,_shortened": "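Male Sprague Dawley rats (175–200 g) received vehicle (0.5% methylcellulose) or 10 mg/kg orally. Four hours later, spontaneous locomotor frequency was recorded for 10 min in a vibration-sensing Laboras cage system; n = 10 per group.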"}, "[16]": {"molecular_target": "ATP-dependent translocase ABCB1 (Homo sapiens, UniProt P08183)", "sequence (P08183 whole entry)": "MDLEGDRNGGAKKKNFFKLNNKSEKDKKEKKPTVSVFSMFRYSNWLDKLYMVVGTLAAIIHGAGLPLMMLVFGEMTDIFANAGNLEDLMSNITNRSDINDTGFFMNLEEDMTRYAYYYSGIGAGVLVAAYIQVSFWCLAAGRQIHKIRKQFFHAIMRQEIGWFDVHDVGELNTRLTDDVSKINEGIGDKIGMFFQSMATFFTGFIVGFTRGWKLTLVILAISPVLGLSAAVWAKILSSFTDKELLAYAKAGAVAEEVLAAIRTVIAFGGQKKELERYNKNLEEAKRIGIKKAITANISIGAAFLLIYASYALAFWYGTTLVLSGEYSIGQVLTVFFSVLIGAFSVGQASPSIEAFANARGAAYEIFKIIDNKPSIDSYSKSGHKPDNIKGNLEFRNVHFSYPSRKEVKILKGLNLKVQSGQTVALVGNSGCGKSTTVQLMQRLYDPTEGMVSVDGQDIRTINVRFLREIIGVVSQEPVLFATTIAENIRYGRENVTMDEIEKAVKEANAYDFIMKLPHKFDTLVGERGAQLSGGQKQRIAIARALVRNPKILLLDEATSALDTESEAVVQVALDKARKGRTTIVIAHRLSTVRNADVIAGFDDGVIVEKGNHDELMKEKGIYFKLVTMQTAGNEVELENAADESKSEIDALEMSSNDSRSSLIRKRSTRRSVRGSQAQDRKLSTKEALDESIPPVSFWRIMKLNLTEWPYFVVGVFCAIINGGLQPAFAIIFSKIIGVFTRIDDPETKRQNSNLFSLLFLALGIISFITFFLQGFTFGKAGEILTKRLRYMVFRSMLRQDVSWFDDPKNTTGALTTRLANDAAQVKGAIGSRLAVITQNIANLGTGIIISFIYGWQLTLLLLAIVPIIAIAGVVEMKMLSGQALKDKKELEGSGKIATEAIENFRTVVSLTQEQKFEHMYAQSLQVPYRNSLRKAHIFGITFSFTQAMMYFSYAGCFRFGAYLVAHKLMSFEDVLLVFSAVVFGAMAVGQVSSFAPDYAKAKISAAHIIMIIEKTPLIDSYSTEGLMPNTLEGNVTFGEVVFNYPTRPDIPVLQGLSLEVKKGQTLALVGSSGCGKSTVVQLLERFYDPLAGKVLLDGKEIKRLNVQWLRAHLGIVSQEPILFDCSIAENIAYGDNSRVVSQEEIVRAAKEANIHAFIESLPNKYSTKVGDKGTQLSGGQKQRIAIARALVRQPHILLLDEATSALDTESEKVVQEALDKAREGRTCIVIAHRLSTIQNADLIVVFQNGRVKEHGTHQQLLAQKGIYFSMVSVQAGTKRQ", "assay": "Inhibition of P-gp (unknown origin) at 10 uM", "type": "ADME"}, "[17]": {"assay": "Inhibition of BCRP (unknown origin) at 10 uM", "type": "ADME", "settings": "human"}}, "note": "Calls of active or inactive are those of the source. No cut-off for these calls is given here."}
{"compound": "O=C(OC(C(F)(F)F)C(F)(F)F)N1CCN(Cc2ccc(C(F)(F)F)cc2N2CCCC2)CC1", "note": "[ELCUBRAGISTAT]", "values": [{"measurement": "IC50", "setting": "[1]", "result": "> 10", "unit": "µM"}, {"measurement": "microsomal CLint", "setting": "[2]", "result": 19, "unit": "µL/min/mg"}, {"measurement": "Activity", "setting": "Mus musculus [3]", "result": 100, "unit": "%"}, {"measurement": "inhibition", "setting": "[4]", "result": "Active"}, {"measurement": "inhibition", "setting": "Canis lupus familiaris", "result": "Active"}, {"measurement": "clearance", "setting": "[5]", "result": 14.7, "unit": "mL/min/kg"}, {"measurement": "half-life", "setting": "[6]", "result": 3.6, "unit": "h"}, {"measurement": "Vd", "setting": "[7]", "result": 1.2, "unit": "L/kg"}, {"measurement": "bioavailability", "setting": "[8]", "result": 57, "unit": "%"}, {"measurement": "Stability", "setting": "[9]", "result": "Unstable"}, {"measurement": "IC50", "setting": "Cytochrome P450 3A4", "result": "> 50", "unit": "µM"}, {"measurement": "IC50", "setting": "Cytochrome P450 3A5", "result": "> 50", "unit": "µM"}, {"measurement": "Activity", "setting": "[10]", "result": "Not Active"}, {"measurement": "ED50", "setting": "Mus musculus [11]", "result": 1.4, "unit": "mg/kg"}, {"measurement": "inhibition", "setting": "Mus musculus [11]", "result": "Dose-dependent effect"}, {"measurement": "inhibition", "setting": "Mus musculus [12]", "result": "Dose-dependent effect"}, {"measurement": "inhibition", "setting": "Mus musculus [13]", "result": "Active"}, {"measurement": "ED50", "setting": "Rattus norvegicus [14]", "result": 0.5, "unit": "mg/kg"}, {"measurement": "Activity", "setting": "Rattus norvegicus [15]", "result": "Non-Toxic"}, {"measurement": "inhibition (INH)", "setting": "[16]", "result": "Not Active"}, {"measurement": "inhibition (INH)", "setting": "[17]", "result": "Not Active"}]}
